# From PubChem
# The entries come from a sample that favours hits as a whole.
# Insulin prom act – TRM-6 insulin promoter activation. TRM-6 cells, insulin promoter eGFP reporter, imaging; plate-scaled: unstimulated 0, stimulated control 100. activation, % at 2 µM. hit rate 0.81% among 130,000. AID 1296;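 active = activation at 2 µM above a set limit, confirmed on inspection of the cell images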;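 note: share of cells whose green reporter signal exceeds an intensity cutoff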
#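 Material: Human fetal islet-derived TRM-6 cells with tamoxifen-inducible insulin promoter–eGFP reporter | Medium: Low-glucose (5.5 mM) medium with tamoxifen | Probe or stimulus: Tamoxifen inducer, 0.75 µM, in seeding medium | Schedule: Tamoxifen pre-incubation 15 h overnight, then compound exposure 48 h at 37 °C | Detection: High-content imaging of fixed cells with Hoechst nuclear stain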
# Starred values were filed as active, the others as inactive; [ ] = remark or other dose.
SMILES,Insulin prom act
CC(C)(C)NC(=O)CSc1nncn1NCc1ccccc1,0
Cc1ccc(S(=O)(=O)Nc2ccccc2C(N)=O)cc1,403*
CC(Oc1ccc(C(=O)NCCc2ccccc2)cc1)C(=O)O (configuration not stated),0
CCn1cc(C(=O)N2CCN(c3ccccn3)CC2)c(=O)c2cc(S(=O)(=O)N(C)C3CCCCC3)ccc21,7
CC(C)(C)C(=O)NC(=S)NNC(=O)c1ccc(-c2ccccc2)cc1,-81
O=C(NCCC1=CCCCC1)C1CCN(S(=O)(=O)c2ccc(Br)s2)CC1,-6
Cc1nc2ccc(S(=O)(=O)NC(C(=O)NCc3cccs3)C(C)C)cc2s1 (configuration not stated),250*
Cc1cc(C)c(S(C)(=O)=O)c(NN)n1,-9
O=C1CCC([N+](=O)[O-])C(c2ccccc2Cl)N1 (configuration not stated),79*
CC(C)(C)C(=O)NC(=S)NNC(=O)C(c1ccccc1)c1ccccc1,0
COc1cccc(-c2noc(-c3ccc(Br)o3)n2)c1,-7
O=C(O)/C=C/C(=O)Nc1ccccc1-c1ccccc1,0
c1ccc(CC2CCN(C3=Nc4cccc5cccc3c45)CC2)cc1,83*
COc1nc(N)c(S(=O)(=O)c2ccc(C)cc2)cc1C#N,197*
NS(=O)(=O)c1ccc(NC(=S)N2CCN(c3ccccc3Cl)CC2)cc1,-5
Cc1cccc(NC(=S)N/C(=N/S(=O)(=O)c2ccccc2)c2ccccc2)c1,-8
COC(=O)c1c(C(=O)OC)c2cc(C(=O)c3ccccc3)ccn2c1Cl,261
Cn1cnnc1SCC(=O)Nc1ccc(OCc2ccccc2)cc1,0
CC(C)(C)N(NC(=O)OCc1ccccc1)C(=O)c1ccccc1Cl,0
Cc1ccc2cc(CN(CCO)Cc3nnnn3Cc3ccc(F)cc3)c(=O)[nH]c2c1,140*
Cc1nn(C)c(C)c1CNC(=O)c1cc2n(n1)C(C(F)(F)F)CC(c1cccs1)N2 (configuration not stated),279
Cn1c(N)c(C(=O)COC(=O)c2ccc3c(c2)OCCO3)c(=O)n(C)c1=O,-10
CC(C)Cc1ccc(C(C)C(=O)O)cc1 (configuration not stated),5
C/C(=N\Nc1ccc(C(F)(F)F)cc1[N+](=O)[O-])C1CC1,7
COc1cc(CNCc2cccs2)ccc1OCC(=O)NC(C)(C)C,125*
SMILES,Insulin prom act
COC(=O)CCC(=O)Nc1cccc(Cl)c1,0
O=C1C(Cl)=C(NCCc2ccccc2)C(=O)N1CCc1ccccc1,-9
CCc1nc2ccccc2c2nc3ccccc3n12,-6
N#Cc1nc(-c2cccc(Cl)c2)oc1NCc1cccnc1,0
CN=c1sc2ccccc2n1CC(O)COCc1ccco1 (configuration not stated),-7
C=C1C(O)C[C@H]2C(=C)CCC3[C@H](OC(=O)[C@]3(O)CO)[C@@H]12 (some centres not stated),275*
CCOC(=O)C1=C(c2ccccc2)OC(N)=C(C#N)C1c1cccnc1 (configuration not stated),-7
CCOC(=O)NN1C(=O)c2ccccc2NC12CCCC2,0
CC(C)NC(=O)c1cc2cc(Br)ccc2oc1=O,129*
C=C(C)Cn1c(SCC(=O)O)nnc1-c1ccc(OC)cc1,-3
CCOc1ccc(C(C)NC(=O)c2cccc(F)c2)cc1 (configuration not stated),9
Cc1ccccc1/C=N/Nc1ccnc2cc(Cl)ccc12,-80
CCOC(=O)c1cccc(NC(=O)c2cccnc2)c1,9
Cc1cc(C)n(C2CC(=O)N(c3ccccc3)C2=O)n1 (configuration not stated),8
CC(Oc1ccc(Cl)cc1)c1ccnc(N)n1 (configuration not stated),-9
O=c1c2ccccc2c(C=NCCCN2CCOCC2)c(O)n1Cc1ccccc1,-3
C=CCN1C(=O)/C(=C\C=C2\N(C)c3ccccc3C2(C)C)SC1=S,614*[fluoresces]
Cc1ccc(-c2nnn(CC(=O)N(Cc3ccccc3F)C(C(=O)NC3CCCC3)c3ccncc3)n2)o1 (configuration not stated),231
CCOc1cc(NC(=O)c2ccco2)c(OCC)cc1NC(=O)Cc1cccc(OC)c1,-5
Cc1ccccc1OCC(=O)Nc1cccc2nsnc12,-43
O=C1/C(=C/c2ccco2)CCc2ccccc21,0
CCN(CC)CCCN1C(=O)C(O)=C(C(C)=O)C1c1cccc(OC)c1 (configuration not stated),-7
CCCc1ccc(C(C)NC(=O)c2cnccn2)cc1 (configuration not stated),9
COc1ccc(/C=N/NC(=O)CN2CCSCC2)cc1C,3
O=C(NCc1ccccc1Cl)C(=O)NCC(c1ccco1)N1CCOCC1 (configuration not stated),-78
O=C1c2cccc3cccc(c23)C(=O)N1CC1CCN(S(=O)(=O)c2ccc(F)cc2)CC1,0
Fc1ccc(-c2cc(C(F)(F)F)n3ncnc3n2)cc1,235*
Cc1ccccc1Oc1ncnc(N)c1[N+](=O)[O-],8
